{"source": "ChEMBL document CHEMBL1124598", "about": "“Benzofuro[2,3-c]pyridin-6-ols: synthesis, affinity for opioid-receptor subtypes, and antinociceptive activity” (J Med Chem, 1989)", "data": [{"test_system": "Mus musculus", "assay": "Analgesic activity 30 min after subcutaneous administration in mouse by using PQW test", "format": "functional", "conditions": "sc, 0.5 h", "outline": "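Male CF-1 mice (18-23 g), ten per dose; compound given sc, then 30 min later phenylquinone 3.75 mg/kg in 5% aqueous ethanol ip. Mice observed 10 min in free-moving cages for abdominal stretching. ED50 determined with 95% confidence limits.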", "units": {"ED50": "µmol/kg"}, "values": [{"smiles": "CC[C@@]12CCN(CC3CCCC3)C[C@@H]1Oc1ccc(O)cc12", "ED50": 0.0521}, {"smiles": "CCCN1CC[C@@]2(CC)c3cc(O)ccc3O[C@H]2C1", "ED50": 0.0051}, {"smiles": "CC[C@@]12CCN(C)C[C@@H]1Oc1ccc(O)cc12", "ED50": 0.005}, {"smiles": "CC[C@@]12CCN(CC3CCC3)C[C@@H]1Oc1ccc(O)cc12", "ED50": 0.00145}, {"smiles": "CC[C@@]12CCN(Cc3ccoc3)C[C@@H]1Oc1ccc(O)cc12", "ED50": 0.0512}, {"smiles": "CC[C@@]12CCN(CC3CCCO3)C[C@@H]1Oc1ccc(O)cc12", "note": "(some centres undefined)", "ED50": 0.005}, {"smiles": "CC[C@@]12CCN(Cc3ccco3)C[C@@H]1Oc1ccc(O)cc12", "ED50": 0.0908}, {"smiles": "CC[C@@]12CCN(CC3CC3)C[C@@H]1Oc1ccc(O)cc12", "ED50": 0.00119}, {"smiles": "CC[C@@]12CCN(CCc3ccccc3)C[C@@H]1Oc1ccc(O)cc12", "ED50": 0.00037}]}]}
